Laboratory results taken from paper PMC7237122 (OncoTargets and therapy, 2020).

Tests used:
IL-6 = assay: H22-tumor-bearing mice: IL-6 ELISA of serum and tumor; type: in vivo; conditions: for IL-6 concentration, tumor ELISA: tumor tissue, compared with model group
Summary of the method: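 Male Kunming mice (20~22 g) bearing H22 tumors (100~150 mm3 at day 7, 10~12/group) were dosed 8 days: test agents ip 100 mg/kg or po 400/720 mg/kg daily, or 5-Fu ip 200 mg/kg twice weekly. Mice were fasted 16 h and ether-euthanised. IL-6 was measured by ELISA in eye-collected blood and in liquid-nitrogen-frozen tumor tissue. Mean ± standard error; ANOVA.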

ALT and AST = assay: H22-tumor-bearing mice: liver function; type: in vivo; conditions: blood of H22-tumor-bearing mice, compared with model group
Summary of the method: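 H22 ascites cells were injected into male Kunming mice; tumors of 100~150 mm3 at 7 days were randomised (10~12/group) against saline model and uninoculated normal groups. Test agents were given daily for 8 days (ip 100 mg/kg; po 400 or 720 mg/kg). After a 16 h fast, blood was taken from the eyes for ALT and AST. Mean ± standard error; ANOVA.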

SMMC-7721 cells [1] = assay: Hochest apoptosis test in SMMC-7721 cells; type: cell-based; conditions: concentration not given
Summary of the method: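 Apoptosis in SMMC-7721 cells exposed to test extract or compounds was assessed by Hoechst staining per kit instructions. Mean ± standard error; ANOVA.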

H22-tumor-bearing mice [2] = assay: H22-tumor-bearing mice: tolerability; type: in vivo; conditions: for mice analyzed / mice in group: 5-Fu ip 200 mg/kg twice a week, SOLB ip 100 mg/kg once daily, 8 days
Summary of the method: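 Animals bearing 7-day H22 tumors (male Kunming, 10~12/group) were treated once daily 09:00–10:00 for 8 days (test agents ip or po); 5-Fu ip 200 mg/kg was given twice weekly. Appearance and behaviour were observed, and diarrhea, irritation and emaciation were recorded. Body weight was followed over therapy. Liver was fixed overnight in 4% buffered paraformaldehyde for HE.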

[3] = system: JAK2, Tyr705-p-STAT3, Ser725-p-STAT3; assay: H22-tumor-bearing mice: Western blotting of tumor tissue; type: in vivo; conditions: compared with model group
SMMC-7721 cells [4] = assay: MTT analysis of SMMC-7721 cells; type: cell-based
Summary of the method: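 SMMC-7721 cells (Shanghai Institute of Cell Biology) were incubated with test extract or compounds, and growth was read by MTT. Mean ± standard error; ANOVA, P<0.05.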

H22-tumor-bearing mice [5] = assay: H22-tumor-bearing mice: tumor size, tumor weight, HE staining; type: in vivo; conditions: for tumor inhibition rate (TIR), tumor weight: 5-Fu ip 200 mg/kg twice a week, SOLB ip 100 mg/kg once daily, 8 days; for tumor size: H22-tumor-bearing mice, compared with model group
Summary of the method: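 In H22-inoculated male Kunming mice (tumors 100~150 mm3, randomised 10~12/group), treatment ran 8 days (daily test agents; 5-Fu twice weekly). Tumor size was measured by Vernier calipers. Tumors were excised after a 16 h fast and ether euthanasia. Inhibition rate was taken from mean tumor indices of drug versus model groups. Tissue was fixed overnight in 4% buffered paraformaldehyde for HE. Mean ± standard error; ANOVA.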

Compound: COc1cc2c(c(OC)c1OC)-c1c(cc3c(c1OC)OCO3)C[C@H](C)[C@@](C)(O)C2 [SOLB, schisandrol B]
- IL-6 concentration, serum ELISA (IL-6): less than 5-Fu but more than DWYG extract
- IL-6 concentration, tumor ELISA (IL-6): less than in the model group
- liver function: ALT and AST levels (ALT and AST): effective
- effect on apoptosis (Hochest), pure compounds (SMMC-7721 cells [1]): an active ingredient of DWYG extract
- mice analyzed / mice in group (H22-tumor-bearing mice [2]): 12/12
- protein expressions of JAK2, Tyr705-p-STAT3, Ser725-p-STAT3 (Western) [3]: could inhibit protein expressions of JAK2, Tyr705-p-STAT3, and Ser725-p-STAT3
- growth of SMMC-7721 cells (MTT) (SMMC-7721 cells [4]): could inhibit the growth of SMMC-7721 cells in a dose-dependent manner
- tumor inhibition rate (TIR), tumor weight (H22-tumor-bearing mice [5]): 34.98%
- tumor size (H22-tumor-bearing mice [5]): effective but not better than 5-Fu

Compound: COc1cc(/C=C/C(=O)CC(=O)/C=C/c2ccc(O)c(OC)c2)ccc1O [CUR, curcumin]
- growth of SMMC-7721 cells (MTT) (SMMC-7721 cells [4]): could inhibit the growth of SMMC-7721 cells in a dose-dependent manner

Compound: schisandrol A [SOLA]
- effect on apoptosis (Hochest), pure compounds (SMMC-7721 cells [1]): not good

Compound: COc1cc2c(c(OC)c1OC)-c1c(cc3c(c1OC)OCO3)CC(C)C(C)C2 (stereo not shown) [SCHB, schisandrin B]
- growth of SMMC-7721 cells (MTT) (SMMC-7721 cells [4]): could inhibit the growth of SMMC-7721 cells in a dose-dependent manner

Compound: O=C(O)/C=C/c1ccc(O)c(O)c1 [CAF, caffeic acid]
- growth of SMMC-7721 cells (MTT) (SMMC-7721 cells [4]): no obvious effects

Compound: O=C1C[C@@H](c2ccc(O[C@@H]3O[C@H](CO)[C@@H](O)[C@H](O)[C@H]3O)cc2)Oc2cc(O)ccc21 [LIQ, liquiritin]
- growth of SMMC-7721 cells (MTT) (SMMC-7721 cells [4]): no obvious effects

Compound: demethoxycurcumin
- growth of SMMC-7721 cells (MTT) (SMMC-7721 cells [4]): could inhibit the growth of SMMC-7721 cells in a dose-dependent manner

Compound: deoxyschizandrin
- effect on apoptosis (Hochest), pure compounds (SMMC-7721 cells [1]): not good
- growth of SMMC-7721 cells (MTT) (SMMC-7721 cells [4]): could inhibit the growth of SMMC-7721 cells in a dose-dependent manner

Compound: O=c1[nH]cc(F)c(=O)[nH]1 [5-Fu, 5-fluorouracil]
- IL-6 concentration, serum ELISA (IL-6): increasing not decreasing IL-6
- IL-6 concentration, tumor ELISA (IL-6): higher than the model group
- liver function: ALT and AST levels (ALT and AST): the best
- mice analyzed / mice in group (H22-tumor-bearing mice [2]): 10/12
- appearance and behavior (adverse reactions) (H22-tumor-bearing mice [2]; therapeutic period): diarrhea and alopecia, their appetite was poor
- weights of mice (H22-tumor-bearing mice [2]; therapeutic period): steadily increased during the therapeutic period except in the 5-Fu group
- protein expressions of JAK2, Tyr705-p-STAT3, Ser725-p-STAT3 (Western) [3]: could inhibit protein expressions of JAK2, Tyr705-p-STAT3, and Ser725-p-STAT3
- tumor inhibition rate (TIR), tumor weight (H22-tumor-bearing mice [5]): 91.94%
- tumor size (H22-tumor-bearing mice [5]): the smallest
- HE staining of tumor tissue (H22-tumor-bearing mice [5]; chromatin condensation and nuclear shrinkage, compared to model group): good

Compound: O=C(/C=C/c1ccc(O)cc1)CC(=O)/C=C/c1ccc(O)cc1 [BIS, bisdemethoxycurcumin]
- growth of SMMC-7721 cells (MTT) (SMMC-7721 cells [4]): could inhibit the growth of SMMC-7721 cells in a dose-dependent manner

Compound: OC[C@H]1O[C@@H](O[C@@H]2OC=C[C@H]3[C@H](O)[C@@H]4O[C@]4(CO)[C@@H]23)[C@H](O)[C@@H](O)[C@@H]1O [CAT, catalpol]
- growth of SMMC-7721 cells (MTT) (SMMC-7721 cells [4]): no obvious effects

Compound: schisantherin A [SINA]
- growth of SMMC-7721 cells (MTT) (SMMC-7721 cells [4]): could inhibit the growth of SMMC-7721 cells in a dose-dependent manner

Compound: O=C(/C=C/c1ccc(O)c(O)c1)O[C@@H]1C[C@](O)(C(=O)O)C[C@@H](O)[C@H]1O [CHL, chlorogenic acid]
- growth of SMMC-7721 cells (MTT) (SMMC-7721 cells [4]): no obvious effects
